Screening results from PubChem BioAssay.
The list is not random: actives were taken first. Their share in the collection is about 3.6%.
EBNA-1 inh – blocks EBNA-1 binding to DNA. EBNA-1 DNA binding, fluorescence polarization. inhibition, % at 14.8 µM. AID 1950. 300,000 tested, 0.34% active; in the data active means inhibition above about 28%
HCV NS3 hel inh – HCV NS3 helicase inhibition; inhibition, % at 10.9 µM; NS3 helicase DNA unwinding, Cy5 molecular beacon fluorescence; 290,000 tested, 0.56% active;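 active means inhibition above the mean of all tested compounds plus 3 SD, set per campaign, cut at about 35% in these data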
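Test system: hepatitis C virus NS3 helicase domain fragment enzyme. Also added: annealed dual-labelled DNA beacon duplex, ATP-started. Timing: 60 min unwinding reaction at 25 °C after ATP addition. Technique: Cy5 fluorescence. Measure: % inhibition of unwinding.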
FGF22 binding – shifts melting point of recombinant human FGF22; Q9HCT0; recombinant FGF22 thermal shift, SYPRO orange fluorescence; percent of sucrose octasulfate shift, DMSO zero; activity (Tm shift, normalised), % at 9.99 µM; 340,000 tested, 1.5% active; AID 651658;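 active means mean Tm shift, scaled 0 neutral to 100 positive control, at about 1.3% or above, every replicate too, limit read from the data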
Target sequence (Q9HCT0 whole entry, looked up): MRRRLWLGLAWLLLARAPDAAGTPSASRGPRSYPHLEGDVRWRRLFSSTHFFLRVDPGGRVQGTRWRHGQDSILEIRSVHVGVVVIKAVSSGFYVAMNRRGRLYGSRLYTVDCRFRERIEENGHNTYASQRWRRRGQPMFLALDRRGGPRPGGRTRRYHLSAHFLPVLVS
ZTA counter – blocks Epstein-Barr virus ZTA, an EBNA-1 counter-screen; P03206; AID 2234; inhibition, % at 11 µM; ZTA-DNA binding, fluorescence polarization; 320,000 tested, 0.15% active; in the data active means inhibition above about 33%
Target sequence (P03206 whole entry, looked up): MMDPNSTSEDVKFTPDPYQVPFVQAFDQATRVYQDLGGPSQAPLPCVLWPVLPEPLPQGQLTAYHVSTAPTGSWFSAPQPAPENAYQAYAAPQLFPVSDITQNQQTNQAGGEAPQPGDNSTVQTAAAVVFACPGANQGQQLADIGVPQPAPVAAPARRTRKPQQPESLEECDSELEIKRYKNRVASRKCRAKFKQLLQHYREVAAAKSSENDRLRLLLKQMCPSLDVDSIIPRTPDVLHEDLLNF
GRIN3A LBD mod – modulates the human NR3A ligand-binding domain; NR3A LBD differential scanning fluorimetry, Tm shift; 0% = protein alone, 100% = glycine-bound protein; Tm shift relative to glycine control, % at 25 µM; 340,000 tested, 2.5% active; AID 1259313;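 active means melting temperature shift of at least 10% of the positive control shift, at one fixed dose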
DNA FID counter-1 – counter-screen for HCV NS3 helicase inhibitors: DNA intercalator displacement; DNA fluorescent intercalator displacement, fluorescence; inhibition, % at 7.9 µM; 290,000 tested, 0.17% active; AID 1845;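 further: higher means more ethidium bromide displaced from hairpin DNA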
NS3 helicase cf – HCV NS3 helicase inhibition, confirmation assay; 1,600 tested, 31% active; NS3 helicase DNA unwinding, Cy5 molecular beacon fluorescence; shares compounds with HCV NS3 hel inh; AID 1943; inhibition, % at 10.9 µM;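 active means inhibition above the mean of all tested compounds plus 3 SD, cutoff set per campaign, cut at about 36% in these data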
DNA FID counter-2 – intercalator displacement, NS3 helicase counter-screen. shares compounds with HCV NS3 hel inh. DNA fluorescent intercalator displacement, fluorescence. inhibition, % at 7.9 µM. 1,600 tested, 4% active. AID 1945;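 further: higher means more displacement of ethidium bromide from the DNA hairpin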
FID counter DR – counter-screen for HCV NS3 helicase inhibitors: DNA intercalator displacement dose response | shares compounds with HCV NS3 hel inh | fluorescent intercalator displacement from DNA, fluorescence | IC50, µM | 120 tested, under 10 active | AID 2172; call rule not given here
Hits are given with their value; i = inactive; nt = not tested or not shown. Unless noted, no stated cut-off is given here; in the data, active means inhibition above about 37%; inactive means the rest.

SMILES | EBNA-1 inh | HCV NS3 hel inh | FGF22 binding | ZTA counter | GRIN3A LBD mod | DNA FID counter-1 | NS3 helicase cf | DNA FID counter-2 | others
CO[C@H]1CN(C)C(=O)c2cc(NS(=O)(=O)c3cn(C)cn3)ccc2OC[C@@H](C)N(Cc2cccc(F)c2)C[C@@H]1C | nt | nt | i | nt | nt | nt | nt | nt
CCC(=O)Nc1ccc(C(=O)CSc2nnc(-c3ccccc3F)n2C2CC2)cc1 | i | 51.7 | i | i | i | i | i | i
CSc1nc(/C=C2\C=Nc3ccccc32)c(O)n1C | i | i | nt | i | i | i | nt | nt
Cc1cccc(N=C2NC(=O)/C(=C/C=C/c3ccco3)S2)c1 | i | 44.4 | i | i | i | i | i | i
O=C1C2C3c4ccccc4C(c4ccccc43)[C@@H]2C(=O)N1c1ccccn1 (some centres not stated) | i | i | i | i | i | i | nt | nt
Cc1noc(C)c1S(=O)(=O)N(C)C[C@H]1OCCCC[C@H](C)Oc2ccc(NS(=O)(=O)c3cccs3)cc2C(=O)N([C@@H](C)CO)C[C@@H]1C | nt | nt | i | nt | nt | nt | nt | nt
C[C@H](O)C#Cc1ccc2c(c1)O[C@H](CN(C)C(=O)C1CCC1)[C@@H](C)CN([C@@H](C)CO)S2(=O)=O | nt | nt | i | nt | nt | nt | nt | nt
S=c1[nH]nc(-c2ccco2)n1/N=C/c1cccc(Cl)c1Cl | i | 44 | i | i | i | i | i | i
O=c1c2cc(Cl)ccc2nc(-c2ccc([N+](=O)[O-])cc2)n1O | i | i | i | i | i | i | nt | nt
CC(=O)C1=C(O)C(=O)N(c2ccc(O)cc2)C1c1ccc(Cl)cc1 (configuration not stated) | i | i | i | i | i | i | nt | nt
CC(CC(=O)O)CC(=O)Nc1cc(C(F)(F)F)cc(C(F)(F)F)c1 (configuration not stated) | i | 45.1 | i | i | i | i | i | i
CC1CC/C(=C\c2ccc3c(c2)OCO3)C(=O)/C1=C/c1ccc2c(c1)OCO2 (configuration not stated) | i | 37.6 | nt | i | i | i | i | i
CN1CCN(S(=O)(=O)c2ccc(N3CCN(S(=O)(=O)/C=C/c4ccccc4)CC3)nc2)CC1 | i | i | nt | i | i | i | nt | nt
C[C@@H]1CN([C@@H](C)CO)C(=O)c2cc(NC(=O)C3CC3)ccc2O[C@H]1CN(C)C(=O)NC1CCCCC1 | nt | nt | i | nt | nt | nt | nt | nt
O=[N+]([O-])c1c(NCCCO)cc(SCc2ccco2)c2nonc12 | i | i | i | i | i | i | nt | nt
CC(C)NC(=O)Nc1cccc2c1O[C@@H](CN(C)Cc1ccc(Cl)c(Cl)c1)[C@@H](C)CN([C@@H](C)CO)C2=O | nt | nt | i | nt | nt | nt | nt | nt
COc1ccc2c3c([nH]c2c1)[C@H](CO)N(S(C)(=O)=O)CC31CCN(Cc2ccccc2)CC1 | nt | nt | i | nt | nt | nt | nt | nt
C=COC(=O)CSc1nc(-c2cccs2)ccc1C#N | i | 48 | i | i | i | i | i | i
CCOC(=O)c1cc2c(=O)n3ccccc3nc2n(Cc2ccco2)c1=NC(=O)c1ccc(OC)cc1OC | i | 51 | i | i | i | i | i | i
C[C@H]1CN([C@@H](C)CO)C(=O)c2cc(C3=CCCCC3)cnc2O[C@@H]1CN(C)C(=O)c1ccccc1 | nt | nt | i | nt | nt | nt | nt | nt
CCN(CC)S(=O)(=O)c1ccc(NS(=O)(=O)c2ccc(C)c(C)c2)cc1 | i | i | nt | i | i | i | nt | nt
C[C@H](CO)N1C[C@H](C)[C@H](CN(C)C(=O)C2CC2)Oc2ncc(C#Cc3ccccc3F)cc2C1=O | nt | nt | i | nt | nt | nt | nt | nt
CC(=O)N1CC2(C1)[C@H](c1ccc(-c3ccc(C#N)cc3)cc1)[C@H](CO)N2C(C)=O | nt | nt | i | nt | nt | nt | nt | nt
CN1[C@@H]2Cn3c(ccc(-c4ccccc4)c3=O)[C@H]1[C@@H](C(=O)NCC1CC1)[C@@H]2CO | nt | nt | i | nt | nt | nt | nt | nt
Cc1ccc(CC(=O)O/N=C(\N)Cc2ccc([N+](=O)[O-])cc2)cc1 | i | 38 | i | i | i | i | i | i
SMILES | EBNA-1 inh | HCV NS3 hel inh | FGF22 binding | ZTA counter | GRIN3A LBD mod | DNA FID counter-1 | NS3 helicase cf | DNA FID counter-2 | others
CCCCCC(=O)Nc1nc(C)c(-c2csc(Nc3cc(OC)ccc3OC)n2)s1 | i | 39 | 44 | i | i | i | i | i
O=C1/C(=C\c2cc(Br)cc(Br)c2O)SC(=S)N1Cc1ccccc1 | i | 57 | nt | i | i | i | 75 | i
COc1cccc(C(=O)Nc2ccc(NC(=O)Cc3ccccc3)cc2)c1 | i | i | i | i | i | i | nt | nt
COc1ccc(Br)cc1C1CC(=O)N2CN(Cc3ccccc3)CSC2=C1C#N (configuration not stated) | i | 50.7 | i | i | i | i | 40.0 | i
CC1(C)Cc2c(c(-c3ccco3)nc3sc4c(NCCCO)ncnc4c23)CO1 | i | 60 | i | i | i | i | i | i
Cc1cc(C(=O)CSc2nn3c(=O)c(C(C)(C)C)nnc3s2)c(C)n1-c1ccc(F)cc1 | i | 39.5 | nt | i | i | i | i | i
COCc1cn(CC[C@H]2CC[C@@H](NC(=O)Nc3ccc4c(c3)OCO4)[C@H](CO)O2)nn1 | nt | nt | i | nt | nt | nt | nt | nt
CCOC(=O)COc1ccc(/C=C2/C(=O)NN(c3ccc(F)cc3)C2=O)cc1OC | i | 36 | i | i | i | i | i | i
Cc1c2ccccc2nc2c(F)c(NC(C)C)c(F)c(F)c12 | i | 44.0 | nt | i | i | i | i | i
C[C@@H]1CN([C@H](C)CO)C(=O)c2cc(-c3ccc(C#N)cc3)cnc2O[C@@H]1CN(C)Cc1ccccn1 | nt | nt | i | nt | nt | nt | nt | nt
